Bioassay records deposited in PubChem by several laboratories.
Hep lipid drop: modulators of hepatic lipid droplet formation; inhibition, % at 6.5 µM; AML12 mouse hepatocytes, oleate lipid droplets, BODIPY imaging; AID 1656; 240,000 tested, 0.4% active;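 active = lipid droplet intensity inhibited by at least 50%, with more than 500 cells counted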
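Assay system: AML12 mouse liver cells | Compound dosing: One dose, 6.5 µM compound | Read-out basis: Droplet intensity reduction, % inhibition | Measured by: Fluorescence imaging, 20x objective, two fields per well | Schedule: Overnight treatment with compound plus oleate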
MPTP block: blocks calcium-induced mitochondrial swelling; AID 602449; isolated mouse mitochondria, Ca2+ swelling absorbance, 30 min; inhibition, % at 10 µM; 360,000 tested, 1.4% active;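 active = inhibition of 50% or more, scaled per plate between neutral and stimulator controls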;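 note: 0% = DMSO wells given calcium and 100% = 1 mM EGTA wells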
aDG glyco up: increases alpha dystroglycan glycosylation; Pro5-aDG cells, alpha-DG glycosylation AlphaScreen (IIH6); 0% Pro5, 100% B10-LARGE cell signal; activation, % at 10 µM; 360,000 tested, 0.22% active; AID 624168;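 active = activation of at least 8% versus controls, or a plate z-score of at least 8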;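 note: Pro5 are CHO cells carrying HIG-tagged alpha-DG that lacks glycosylation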
ADAM17 inh: ADAM17 inhibition, QFRET primary screen. recombinant ADAM17, EDANS/DABCYL FRET peptide cleavage. AID 720648. inhibition, % at 6.95 µM. P78536. 370,000 tested, 0.83% active;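 active = inhibition above the mean of compounds lying between control limits plus 3 SD, set per campaign, cut at about 8.5% in these data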;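 note: 0% = DMSO-only wells as the low control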
ADAM10 inh: inhibits human ADAM10; 370,000 tested, 0.62% active; inhibition, % at 7 µM; O14672; AID 720582; recombinant ADAM10, EDANS/DABCYL FRET peptide cleavage, 3 h;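 active = inhibition above a per-campaign cutoff equal to the mean of compounds falling between control-based bounds plus 3 SD, cut at about 20% in these data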;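 note: 0% = DMSO wells while the 100% control is not disclosed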
Target sequence (O14672 214-748 limits assumed): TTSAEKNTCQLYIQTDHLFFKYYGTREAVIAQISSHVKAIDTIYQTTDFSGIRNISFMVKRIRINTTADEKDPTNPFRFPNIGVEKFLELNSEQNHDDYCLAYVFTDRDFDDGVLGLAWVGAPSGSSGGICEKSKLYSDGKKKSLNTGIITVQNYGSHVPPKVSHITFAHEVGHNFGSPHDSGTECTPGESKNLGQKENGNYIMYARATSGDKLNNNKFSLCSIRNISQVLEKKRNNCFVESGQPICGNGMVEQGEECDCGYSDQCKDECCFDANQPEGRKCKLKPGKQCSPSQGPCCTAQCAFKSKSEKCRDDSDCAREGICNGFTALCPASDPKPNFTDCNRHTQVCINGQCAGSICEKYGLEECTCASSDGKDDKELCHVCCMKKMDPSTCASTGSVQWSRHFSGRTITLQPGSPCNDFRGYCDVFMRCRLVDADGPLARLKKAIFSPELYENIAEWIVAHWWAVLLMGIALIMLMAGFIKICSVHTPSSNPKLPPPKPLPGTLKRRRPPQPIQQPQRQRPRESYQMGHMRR
V-ATPase pHluor: alters yeast V-ATPase proton transport; 350,000 tested, 0.37% active; S. cerevisiae, pHLuorin cytosolic pH fluorescence; AID 504577; response, % at 10 µM; in the data active = response mostly above about 7.3%, no sharp cut-off; inactive = mostly below about 5.4%; note: actives read high
MPTP counter: membrane potential counter-screen of mitochondrial pore inhibitors; shares compounds with MPTP block; isolated mitochondria, Rhodamine 123 fluorescence; inhibition, % at 10 µM; 5,000 tested, 78% active; AID 624504; in the data active = inhibition above about 22%;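 note: 0% = DMSO vehicle and 100% = positive control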
MPTP swell DR: MPTP inhibition, dose response swelling confirmation; isolated mitochondria swelling, absorbance; IC50, µM; 780 tested, 58% active; AID 651561; shares compounds with MPTP block; in the data active = IC50 below about 20 µM
MPTP counter DR: active in counter-screen for permeability transition pore inhibitors | IC50, µM | 780 tested, 49% active | shares compounds with MPTP block | isolated mitochondria counterscreen, fluorescence read-out | AID 651564; in the data active = IC50 below about 80 µM
The depositor's hits bear a star. Hits are enriched below; roughly 3.1% of the tested compounds scored in any of these assays.

For COC(=O)Cn1c(CN(C)Cc2ccccc2)nc2c1c(=O)n(C)c(=O)n2C the results were Hep lipid drop -7, MPTP block 5, aDG glyco up 0, ADAM17 inh -3, ADAM10 inh -9 and V-ATPase pHluor -2.
COC(=O)[C@H](C(C)C)N1Cc2nnn(Cc3ccc(C)cc3)c2-c2cc(F)ccc2S1(=O)=O was read as ADAM17 inh 3 and ADAM10 inh 8.
For CN(C)c1nn(C(=O)Nc2cccc(C(F)(F)F)c2)cc1-c1ccccc1 the results were MPTP block 90*, aDG glyco up 0, ADAM17 inh -4, ADAM10 inh -5, V-ATPase pHluor 4 and MPTP counter 101*.
Screening COc1ccc(CN2C(NC(=O)OCc3ccccc3)=NC3=CC(C)(C)n4c(=O)n(-c5ccccc5)c(=O)n4C32)c(OC)c1 (stereo unspecified) returned ADAM17 inh -1 and ADAM10 inh -8.
COc1ccc(OCC(=O)N2CCN(c3nnc(-c4ccc(C)cc4)c4ccccc34)CC2)cc1 was read as Hep lipid drop 24, MPTP block 60*, aDG glyco up 1, ADAM17 inh -1, ADAM10 inh 10, V-ATPase pHluor 1, MPTP counter 15, MPTP swell DR 20* and MPTP counter DR 22*.
O=C1CC(=O)C(n2cncn2)C(c2c(F)cccc2Cl)C1 (stereo unspecified) was read as Hep lipid drop 3, MPTP block 1, aDG glyco up 0, ADAM17 inh 0, ADAM10 inh 2 and V-ATPase pHluor -5.
Screening O=C(Cc1nc2ccccc2[nH]1)c1cccc([N+](=O)[O-])c1 returned Hep lipid drop -19, MPTP block 91*, aDG glyco up 0, ADAM17 inh -21, ADAM10 inh -60, V-ATPase pHluor 0 and MPTP counter 79*.
`O=C(COc1ccc(S(=O)(=O)NC2CCCCC2)cc1Cl)NCC1CCCO1` (stereo unspecified) gave Hep lipid drop -2, MPTP block -8, aDG glyco up 0, ADAM17 inh -1, ADAM10 inh 6 and V-ATPase pHluor 17.
For CCC(C)c1ccccc1N=Cc1ccc2c(c1)OCO2 (stereo unspecified) the results were Hep lipid drop 1, MPTP block 71*, aDG glyco up 0, ADAM17 inh -1, ADAM10 inh 8, V-ATPase pHluor -3, MPTP counter 2, MPTP swell DR >100 and MPTP counter DR >80.
COc1ccc(CCNc2ncnc3sc(C)cc23)cc1OC was read as Hep lipid drop -55, MPTP block 101*, aDG glyco up 3, ADAM17 inh 0, ADAM10 inh -2, V-ATPase pHluor 3 and MPTP counter 96*.
`Cc1cc(Nc2cccc(Br)c2)c2ccccc2n1` gave MPTP block 83*, aDG glyco up 0, ADAM17 inh 3, ADAM10 inh 1, V-ATPase pHluor -2 and MPTP counter 75*.
Screening CNC(=O)N(O)C1N(/N=C/c2ccc(N(C)C)cc2)C(=S)SC1(C)C (stereo unspecified) returned Hep lipid drop -10, MPTP block 3, aDG glyco up 0, ADAM17 inh 2, ADAM10 inh -3 and V-ATPase pHluor -4.
O=C(Nc1cccc([N+](=O)[O-])c1)ONC1=NCCCCC1 was read as Hep lipid drop -20, MPTP block 68*, aDG glyco up 0, ADAM17 inh -2, ADAM10 inh 5, V-ATPase pHluor 1 and MPTP counter 77*.
For Fc1ccc(/C=C\c2nccc3c2[nH]c2ccccc23)cc1 the results were Hep lipid drop -37, MPTP block 87*, aDG glyco up 1, ADAM17 inh -118, ADAM10 inh -256, V-ATPase pHluor 0 and MPTP counter 80*.
`COc1ccc(-c2ocnc2C(=O)NCc2nn(-c3ccccc3)nc2C)cc1` gave Hep lipid drop 0, MPTP block 98*, aDG glyco up 1, ADAM17 inh -10, ADAM10 inh -10, V-ATPase pHluor 0 and MPTP counter 87*.
For COC(=O)[C@@]12CCCCC=C1N(CCc1ccc(Cl)cc1)C(=O)[C@H]2CC(=O)NCCC(C)C the results were ADAM17 inh -3 and ADAM10 inh -2.
Screening O=C(Cc1ccc(Cl)cc1)Nc1cccc(S(=O)(=O)Nc2ccccc2F)c1 returned Hep lipid drop -38, MPTP block 60*, aDG glyco up 0, ADAM17 inh 2, ADAM10 inh 10, V-ATPase pHluor 2 and MPTP counter 64*.
`CCCCOCCCNC(=O)C[C@H]1C[C@@]2(C(=O)OC)C(=C[C@H](COCc3ccccc3)O[C@@H]2C)N(Cc2ccco2)C1=O` gave ADAM17 inh -1 and ADAM10 inh -1.
CN(C)CCNC(=O)c1ccc(Sc2ccc(Br)cc2)c([N+](=O)[O-])c1 was read as Hep lipid drop 36, MPTP block 102*, aDG glyco up 3.6*, ADAM17 inh -3, ADAM10 inh 0, V-ATPase pHluor -3, MPTP counter -8, MPTP swell DR 5.8* and MPTP counter DR >80.
Screening C[C@H]1COc2cccc(N3CCSCC3)c2S(=O)(=O)N1C returned ADAM17 inh -5 and ADAM10 inh -5.
COc1ccc(C(C(=O)N(C)C2CCCC2)N(Cc2ccc(F)cc2)C(=O)c2csc(-c3ccccc3)n2)cc1OC (stereo unspecified) was read as ADAM17 inh 4 and ADAM10 inh 9.
Screening COc1cccc(CNC(=O)C2CCN(c3nc(OC)nc(OC)n3)CC2)c1 returned ADAM17 inh 3 and ADAM10 inh 6.
`CCNC(=S)Nc1ccc(Cl)c([N+](=O)[O-])c1` gave Hep lipid drop 2, MPTP block 96*, aDG glyco up 0, ADAM17 inh -3, ADAM10 inh 1, V-ATPase pHluor 4 and MPTP counter 90*.
`Cc1ccc(C(=O)CCC(=O)Nc2ccc(C)cn2)cc1` gave MPTP block 0, aDG glyco up 0, ADAM17 inh -1, ADAM10 inh 4 and V-ATPase pHluor 1.
`COc1ccc(-c2noc(CCC(=O)NCCCN3CCC(Cc4ccccc4)CC3)n2)cc1` gave Hep lipid drop -2, MPTP block 63*, aDG glyco up 5.5*, ADAM17 inh -2, ADAM10 inh -7, V-ATPase pHluor 0 and MPTP counter 42*.
